From ChEMBL document CHEMBL3784921, “Mimicking of Arginine by Functionalized N(ω)-Carbamoylated Arginine As a New Broadly Applicable Approach to Labeled Bioactive Peptides: High Affinity Angiotensin, Neuropeptide Y, Neuropeptide FF, and Neurotensin Receptor Ligands As Examples” (J Med Chem, 2016)
*1 amine or outer side, *2 acyl side, *3 side chain or, on linkers, in order; H or OH if unused. Where a SMILES comes first, the peptide text is derived from it. Bridges are numbered along the chain shown (N, C = ends). Roman numbers before positions name the chains, in order. [ ]: non-standard residue; d: D form. X1 = CCC(=O)NCCCCNC(=O)/N=C(\N)NCCC[C@H](N[*:1])C(=O)[*:2]; X3 = NCCOCCOCCNC(=O)/N=C(\N)NCCC[C@H](N[*:1])C(=O)[*:2]; X4 = NCCOCCOCCNC(=O)/N=C(/N)NCCC[C@H](N[*:1])C(=O)[*:2]; X2 = NCCCCNC(=O)/N=C(\N)NCCC[C@H](N[*:1])C(=O)[*:2]; Suberoyl = O=C(CCCCCCC(=O)[*:2])[*:1]

Tests used:
[1] = target: Neuropeptide Y receptor type 4 (Homo sapiens, UniProt P50391); assay: Displacement of S0586[K4]hpp from human NPY4 receptor expressed in CHO cells co-expressing Gqi5-mtAEQ by flow cytometric analysis; type: cell-based
Chain of Neuropeptide Y receptor type 4 (P50391 whole entry): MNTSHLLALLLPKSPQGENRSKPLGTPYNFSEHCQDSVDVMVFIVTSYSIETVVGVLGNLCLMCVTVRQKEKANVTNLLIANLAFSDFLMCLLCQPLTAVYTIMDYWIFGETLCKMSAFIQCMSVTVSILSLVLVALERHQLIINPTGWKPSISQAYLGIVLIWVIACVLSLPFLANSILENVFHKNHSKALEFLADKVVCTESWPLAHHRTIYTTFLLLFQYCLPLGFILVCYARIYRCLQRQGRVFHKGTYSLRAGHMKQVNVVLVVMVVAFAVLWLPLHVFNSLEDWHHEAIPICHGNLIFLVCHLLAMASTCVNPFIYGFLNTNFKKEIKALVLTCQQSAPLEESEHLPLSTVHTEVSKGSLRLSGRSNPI

[2] = target: T1, Type-1 angiotensin II receptor (Homo sapiens, UniProt P30556); assay: Agonist activity at human AT1 receptor transfected in CHO cells co-expressing Galpha16-mtAEQ assessed as induction of intracellular Ca2+ mobilization by bioluminescence assay; type: functional, cell-based
T1 sequence (P30556 whole entry): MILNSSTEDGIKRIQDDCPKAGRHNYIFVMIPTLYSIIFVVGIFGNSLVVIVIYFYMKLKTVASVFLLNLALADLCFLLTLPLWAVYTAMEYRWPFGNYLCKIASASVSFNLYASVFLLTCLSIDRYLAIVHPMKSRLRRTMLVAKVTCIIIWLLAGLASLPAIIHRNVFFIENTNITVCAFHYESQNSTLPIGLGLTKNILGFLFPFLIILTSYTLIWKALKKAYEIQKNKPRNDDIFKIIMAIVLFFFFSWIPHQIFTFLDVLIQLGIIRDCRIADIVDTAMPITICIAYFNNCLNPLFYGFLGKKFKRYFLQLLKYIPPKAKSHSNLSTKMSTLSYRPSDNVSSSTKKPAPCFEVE

[3] = Chemical stability of compound at 200 uM at pH 7 at 21 degC after 24 to 48 hrs by reversed-phase HPLC analysis; type: physicochemical; settings: buffer, pH 7, 200 µM
Summary of the method: (§1)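 Peptide incubated in phosphate buffer (PBS), pH 7.0, 21 °C, for 24 or 48 h. Remaining intact peptide assessed by reversed-phase HPLC chromatograms.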

[4] = target: T1, Type-1 angiotensin II receptor; assay: Displacement of [3H]-Asp-{Nomega-[N-(4-propanoylaminobutyl)aminocarbonyl]}Arg-ValTyr-Ile-His-Pro-Phe-OH Tris(hydrotrifluoroacetate) from human AT1 receptor transfected in CHO cells co-expressing Galpha16-mtAEQ after 2 hrs by liquid scintillation counting; type: cell-based
[5] = target: Neurotensin receptor type 1 (Homo sapiens, UniProt P30989); assay: Displacement of [3H]-{Nomega-[N-(4-propanoylaminobutyl)aminocarbonyl]}Arg-Arg-ProTyr-Ile-Leu-OH Tris(hydrotrifluoroacetate) from NTSR1 in human HT-29 cells after 2 hrs by liquid scintillation counting; type: cell-based
Chain of Neurotensin receptor type 1 (P30989 whole entry): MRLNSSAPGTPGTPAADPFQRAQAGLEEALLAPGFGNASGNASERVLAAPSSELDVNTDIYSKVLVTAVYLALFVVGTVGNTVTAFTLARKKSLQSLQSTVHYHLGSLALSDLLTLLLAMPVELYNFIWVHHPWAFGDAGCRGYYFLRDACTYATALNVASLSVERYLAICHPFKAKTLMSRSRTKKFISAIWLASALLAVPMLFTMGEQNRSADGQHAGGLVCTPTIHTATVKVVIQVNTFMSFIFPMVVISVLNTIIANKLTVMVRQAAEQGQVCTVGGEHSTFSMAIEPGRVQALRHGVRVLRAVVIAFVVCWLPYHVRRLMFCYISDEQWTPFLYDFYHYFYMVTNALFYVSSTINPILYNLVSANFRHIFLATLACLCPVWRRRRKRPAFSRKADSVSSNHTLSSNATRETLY

[6] = Drug degradation in human HT-29 cells at 50 uM after 2 hrs by reversed-phase HPLC analysis; type: ADME, cell-based; settings: read-out: Drug degradation
Summary of the method: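 Stability tested under binding-assay conditions for up to 6 h: AT1 ligands with CHO-hAT1 cells and NTSR1 ligands with HT-29 cells. Samples analysed by reversed-phase HPLC chromatography.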

[7] = Chemical stability of compound at 120 uM at pH 7 at 21 degC after 24 to 48 hrs by reversed-phase HPLC analysis; type: physicochemical; settings: buffer, pH 7, 120 µM; summary of the method: as §1
[8] = Chemical stability of compound at 150 uM at pH 7 at 21 degC after 24 to 48 hrs by reversed-phase HPLC analysis; type: physicochemical; settings: buffer, pH 7, 150 µM
Summary of the method: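 Peptide incubated in phosphate buffer (PBS), pH 7.0, 21 °C, for 24 or 48 h. Remaining intact peptide assessed from reversed-phase HPLC chromatograms.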

Question: Which Ki [1] does the source give for `CCC(=O)NCCCCNC(=O)/N=C(\N)NCCC[C@H](NC(=O)[C@H](Cc1ccc(O)cc1)NC(=O)CCCCCCC(=O)N[C@@H](Cc1ccc(O)cc1)C(=O)N[C@@H](CCCNC(=N)N)C(=O)N[C@@H](CC(C)C)C(=O)N[C@@H](CCCNC(=N)N)C(=O)N[C@@H](Cc1ccc(O)cc1)C(N)=O)C(=O)N[C@@H](CC(C)C)C(=O)N[C@@H](CCCNC(=N)N)C(=O)N[C@@H](Cc1ccc(O)cc1)C(N)=O` (I: Y[X1]LRY-NH2 / II: YRLRY-NH2; linker I:N-II:N via Suberoyl) here?
Answer: Its Ki is 3.6 nM.

Question: With `CC[C@H](C)[C@H](NC(=O)[C@H](Cc1ccc(O)cc1)NC(=O)[C@@H](NC(=O)[C@H](CCCN/C(N)=N/C(=O)NCCOCCOCCN)NC(=O)[C@@H](N)CC(=O)O)C(C)C)C(=O)N[C@@H](Cc1cnc[nH]1)C(=O)N1CCC[C@H]1C(=O)N[C@@H](Cc1ccccc1)C(=O)O.O=C(O)C(F)(F)F.O=C(O)C(F)(F)F.O=C(O)C(F)(F)F.O=C(O)C(F)(F)F` (H-D[X3]VYIHPF-OH) as the molecule, how does the EC50 [2] read?
Answer: Its EC50 is 2.1 nM.

Question: What about the Stability [3] of the same molecule?
Answer: Its Stability is “Stable”.

Question: What about the Ki [4] of the same molecule?
Answer: Its Ki is 2.8 nM.

Question: What does the source list for `COc1cccc(OC)c1-c1cc(C(=O)NC2(C(=O)O)C3CC4CC(C3)CC2C4)nn1-c1ccc(C(=O)N(C)CCCN(C)C)cc1C(C)C` (configuration not stated)?
Answer: IC50 [5]: 3.16 nM; Ki [5]: 1.1 nM

Question: Which metabolised at 2 h, 50 µM [6] does the source give for `CC[C@H](C)[C@H](NC(=O)[C@H](Cc1ccc(O)cc1)NC(=O)[C@@H]1CCCN1C(=O)[C@H](CCCNC(=N)N)NC(=O)[C@@H](N)CCCNC(=N)N)C(=O)N[C@@H](CC(C)C)C(=O)O` here?
Answer: The metabolised at 2 h, 50 µM was under 5.5%.

Question: Which Stability [7] does the source give for `CC[C@H](C)[C@H](NC(=O)[C@H](Cc1ccc(O)cc1)NC(=O)[C@@H](NC(=O)[C@H](CCCN/C(N)=N/C(=O)NCCCCNC(=O)CCCCC[n+]1cc(S(=O)(=O)[O-])ccc1/C=C/c1cc2ccc(N(CC)CC)cc2oc1=O)NC(=O)[C@@H](N)CC(=O)O)C(C)C)C(=O)N[C@@H](Cc1cnc[nH]1)C(=O)N1CCC[C@H]1C(=O)N[C@@H](Cc1ccccc1)C(=O)O.O=C(O)C(F)(F)F.O=C(O)C(F)(F)F.O=C(O)C(F)(F)F` here?
Answer: The Stability was “Stable”.

Question: With `CC(C)C[C@H](NC(=O)[C@H](CCCNC(=N)N)NC(=O)[C@H](Cc1ccc(O)cc1)NC(=O)CCCCCCC(=O)N[C@@H](Cc1ccc(O)cc1)C(=O)N[C@@H](CCCN/C(N)=N/C(=O)NCCCCN)C(=O)N[C@@H](CC(C)C)C(=O)N[C@@H](CCCNC(=N)N)C(=O)N[C@@H](Cc1ccc(O)cc1)C(N)=O)C(=O)N[C@@H](CCCNC(=N)N)C(=O)N[C@@H](Cc1ccc(O)cc1)C(N)=O` (I: Y[X2]LRY-NH2 / II: YRLRY-NH2; linker I:N-II:N via Suberoyl) as the molecule, how does the Ki [1] read?
Answer: Its Ki is 1.5 nM.

Question: With `CC(C)C[C@H](NC(=O)[C@H](CCCNC(=N)N)NC(=O)[C@H](Cc1ccc(O)cc1)NC(=O)CCCCCCC(=O)N[C@@H](Cc1ccc(O)cc1)C(=O)N[C@@H](CCCNC(=N)N)C(=O)N[C@@H](CC(C)C)C(=O)N[C@@H](CCCNC(=N)N)C(=O)N[C@@H](Cc1ccc(O)cc1)C(N)=O)C(=O)N[C@@H](CCCNC(=N)N)C(=O)N[C@@H](Cc1ccc(O)cc1)C(N)=O` (I: YRLRY-NH2 / II: YRLRY-NH2; linker I:N-II:N via Suberoyl) as the molecule, how does the Ki [1] read?
Answer: The Ki was 7.4 nM.

Question: With `CC[C@H](C)[C@H](NC(=O)[C@H](Cc1ccc(O)cc1)NC(=O)[C@@H]1CCCN1C(=O)[C@H](CCCNC(=N)N)NC(=O)[C@@H](N)CCCN/C(N)=N/C(=O)NCCCCNC(=O)CCCCC[n+]1cc(S(=O)(=O)[O-])ccc1/C=C/c1cc2ccc(N(CC)CC)cc2oc1=O)C(=O)N[C@@H](CC(C)C)C(=O)O.O=C(O)C(F)(F)F.O=C(O)C(F)(F)F.O=C(O)C(F)(F)F` as the molecule, how does the Stability [8] read?
Answer: The Stability was “Stable”.

Question: Which Ki [5] does the source give for `CC[C@H](C)[C@H](NC(=O)[C@H](Cc1ccc(O)cc1)NC(=O)[C@@H]1CCCN1C(=O)[C@H](CCCN/C(N)=N\C(=O)NCCOCCOCCN)NC(=O)[C@@H](N)CCCNC(=N)N)C(=O)N[C@@H](CC(C)C)C(=O)O` (H-R[X4]PYIL-OH) here?
Answer: Its Ki is 0.36 nM.
